ChEMBL document CHEMBL4732095, “Novel naphthylamide derivatives as dual-target antifungal inhibitors: Design, synthesis and biological evaluation” (Eur J Med Chem, 2021)
Activity calls are given as the source filed them. The rule behind the calls is not given here.

What was measured:
Candida albicans [1] = test: In vivo antifungal activity against Candida albicans infected in mouse assessed as disappearance of cell nuclear aggregation injected via abdomen for 7 days by H and E staining based histological analysis; format: functional, organism-based; conditions: SC5314, time 7.0 day
Summary of the method: (§1)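 Mice infected with C. albicans SC5314 by subcutaneous abdominal injection, then randomized into saline, and two compound-treated groups. Treatment given by abdominal injection for 7 days, with body weight monitored. Heart, liver, spleen, lung, kidney and infected abdominal tissue harvested for H&E histology.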

Candida albicans [2] = test: Antifungal activity against fluconazole-resistant Candida albicans 632 assessed as inhibition of microbial growth by NCCLS protocol based method; format: functional
[3] = Toxicity in mouse infected with Candida albicans SC5314 assessed as change in liver morphology administered via abdomen for 7 days by H and E staining based histological analysis; conditions: in vivo, ip, 168 h, time 7 day; summary of the method: as §1
Candida albicans SC5314 [4] = test: Inhibition of SE/CYP51 in Candida albicans ATCC SC5314 assessed as eburicol level at 4 ug/ml incubated for 48 hrs by LC/MS analysis (reference value: 1.4 %); set-up: scale not given: the % may be the effect or the level left; conditions: dose 4.0 µg/ml
Summary of the method: (§2)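 C. albicans SC5314 cells exposed to compound at 0.125, 0.5 or 4 μg/mL for 48 h, alongside untreated, fluconazole and naftifine controls. Sterols (ergosterol, squalene, lanosterol, eburicol, unknown) analysed by LC-MS. Each component expressed as percentage of total sterols from peak area ratios.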

[5] = Toxicity in mouse infected with Candida albicans SC5314 assessed as change in kidney morphology administered via abdomen for 7 days by H and E staining based histological analysis; conditions: in vivo, ip, 168 h, time 7 day; summary of the method: as §1
Candida albicans [6] = test: Antifungal activity against Candida albicans ATCC SC5314 assessed as reduction in cell division at 10 nM/mL by polarizing microscopy; format: functional, organism-based; conditions: dose 10.0 nmol/ml
Summary of the method: (§3)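 C. albicans ATCC SC5314 observed by polarizing microscopy over treatment time. Untreated, fluconazole- and naftifine-treated control groups were included. Cell density, dividing cells and cell fracture were assessed, with cell counts taken per field.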

Candida albicans [7] = test: Antifungal activity against fluconazole-resistant Candida albicans CaR assessed as inhibition of microbial growth by NCCLS protocol based method; format: functional
[8] = Renal toxicity in mouse infected with Candida albicans SC5314 assessed as effect on blood urea nitrogen level administered via abdomen for 7 days (reference value: 6.8 +/-0.4 mmol/L); conditions: in vivo, ip, 168 h, time 7 day
Candida albicans [9] = test: Antifungal activity against fluconazole-resistant Candida albicans 17# assessed as inhibition of microbial growth by NCCLS protocol based method; format: functional
[10] = Toxicity in mouse infected with Candida albicans SC5314 assessed as change in body weight administered via abdomen for 7 days; conditions: in vivo, ip, 168 h, time 7 day; summary of the method: as §1
Candida albicans [11] = test: Antifungal activity against fluconazole-resistant Candida albicans 904 assessed as inhibition of microbial growth by NCCLS protocol based method; format: functional
Candida albicans SC5314 [12] = test: Inhibition of SE/CYP51 in Candida albicans ATCC SC5314 assessed as lanosterol level at 4 ug/ml incubated for 48 hrs by LC/MS analysis; set-up: scale not given: the % may be the effect or the level left; conditions: dose 4.0 µg/ml; summary of the method: as §2
[13] = Hepatotoxicity in mouse infected with Candida albicans SC5314 assessed as effect on aspartate aminotransferase level in plasma administered via abdomen for 7 days (reference value: 104.7 +/- 5.2 IU/L); format: toxicity; conditions: ip, 168 h, time 7 day
Aspergillus fumigatus = test: Antifungal activity against Aspergillus fumigatus KM8001 assessed as inhibition of microbial growth by NCCLS protocol based method; format: functional
Summary of the method: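 Broth MIC50 determined following NCCLS guidelines in Sabouraud medium, with fungal suspension in 24-well format. Compound tested at 0.0625, 0.125, 0.5, 1, 2, 4, 8 and 16 μg/mL. Plates cultured statically at 35 °C. MIC50 is the lowest concentration giving 50% growth inhibition. Naftifine and fluconazole served as positive controls.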

Candida albicans SC5314 [14] = test: Inhibition of SE/CYP51 in Candida albicans ATCC SC5314 assessed as unknown sterol level at 0.5 ug/ml incubated for 48 hrs by LC/MS analysis (reference value: 3.5 %); set-up: scale not given: the % may be the effect or the level left; conditions: dose 0.5 µg/ml; summary of the method: as §2
Candida albicans [15] = test: Antifungal activity against Candida albicans ATCC SC5314 assessed as decrease in fungal cell density at 10 nM/mL by polarizing microscopy; format: functional, organism-based; conditions: dose 10.0 nmol/ml; summary of the method: as §3
Candida albicans SC5314 [16] = test: Inhibition of SE/CYP51 in Candida albicans ATCC SC5314 assessed as squalene level at 0.125 ug/ml incubated for 48 hrs by LC/MS analysis; set-up: scale not given: the % may be the effect or the level left; conditions: dose 0.125 µg/ml
Summary of the method: (§4)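 C. albicans ATCC SC5314 cells exposed to drug at 0.125, 0.5 or 4 μg/mL for 48 h, alongside an untreated control. Sterols were extracted and analysed by LC-MS. Ergosterol, squalene, lanosterol, eburicol and unknown sterols are each given as % of total sterols, calculated from the peak area ratio of each component.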

Candida albicans SC5314 [17] = test: Inhibition of SE/CYP51 in Candida albicans ATCC SC5314 assessed as eburicol level at […] ug/ml incubated for 48 hrs by LC/MS analysis (reference value: 1.4 %); set-up: scale not given: the % may be the effect or the level left; conditions: dose 0.125 µg/ml
Candida albicans [18] = test: Antifungal activity against fluconazole-resistant Candida albicans 901 assessed as inhibition of microbial growth by NCCLS protocol based method; format: functional
[19] = Toxicity in mouse infected with Candida albicans SC5314 assessed as change in heart morphology administered via abdomen for 7 days by H and E staining based histological analysis; conditions: in vivo, ip, 168 h, time 7 day; summary of the method: as §1
Candida albicans SC5314 [20] = test: Inhibition of SE/CYP51 in Candida albicans ATCC SC5314 assessed as eburicol level at 0.5 ug/ml incubated for 48 hrs by LC/MS analysis (reference value: 1.4 %); set-up: scale not given: the % may be the effect or the level left; conditions: dose 0.5 µg/ml; summary of the method: as §2
Candida albicans SC5314 [21] = test: Inhibition of SE/CYP51 in Candida albicans ATCC SC5314 assessed as lanosterol level at 0.5 ug/ml incubated for 48 hrs by LC/MS analysis; set-up: scale not given: the % may be the effect or the level left; conditions: dose 0.5 µg/ml; summary of the method: as §2
Candida albicans SC5314 [22] = test: Inhibition of SE/CYP51 in Candida albicans ATCC SC5314 assessed as squalene level at 0.5 ug/ml incubated for 48 hrs by LC/MS analysis; set-up: scale not given: the % may be the effect or the level left; conditions: dose 0.5 µg/ml; summary of the method: as §2
Candida albicans [23] = test: In vivo antifungal activity against Candida albicans SC5314 infected in mouse assessed as uniform cell distribution injected via abdomen for 7 days by H and E staining based histological analysis; format: functional, organism-based; conditions: time 7.0 day; summary of the method: as §1
Candida albicans SC5314 [24] = test: Inhibition of SE/CYP51 in Candida albicans ATCC SC5314 assessed as lanosterol level at 0.125 ug/ml incubated for 48 hrs by LC/MS analysis; set-up: scale not given: the % may be the effect or the level left; conditions: dose 0.125 µg/ml; summary of the method: as §4
[25] = Toxicity in mouse infected with Candida albicans SC5314 assessed as change in lung morphology administered via abdomen for 7 days by H and E staining based histological analysis; conditions: in vivo, ip, 168 h, time 7 day; summary of the method: as §1
Candida albicans SC5314 [26] = test: Inhibition of SE/CYP51 in Candida albicans ATCC SC5314 assessed as unknown sterol level at 4 ug/ml incubated for 48 hrs by LC/MS analysis (reference value: 3.5 %); set-up: scale not given: the % may be the effect or the level left; conditions: dose 4.0 µg/ml; summary of the method: as §2
Candida albicans SC5314 [27] = test: Inhibition of SE/CYP51 in Candida albicans ATCC SC5314 assessed as ergosterol level at 0.5 ug/ml incubated for 48 hrs by LC/MS analysis (reference value: 95.1 %); set-up: scale not given: the % may be the effect or the level left; conditions: dose 0.5 µg/ml; summary of the method: as §2
[28] = target: Lanosterol 14-alpha demethylase (Candida albicans (strain SC5314 / ATCC MYA-2876) (Yeast), UniProt P10613); test: Inhibition of Candida albicans ATCC SC5314 CYP51 incubated for 30 mins by HPLC method
Candida albicans [29] = test: Antifungal activity against Candida albicans ATCC SC5314 assessed as reduction in survival rate of fungal cells (reference value: 97%); format: functional

Lanosterol 14-alpha demethylase, sequence (P10613 whole entry): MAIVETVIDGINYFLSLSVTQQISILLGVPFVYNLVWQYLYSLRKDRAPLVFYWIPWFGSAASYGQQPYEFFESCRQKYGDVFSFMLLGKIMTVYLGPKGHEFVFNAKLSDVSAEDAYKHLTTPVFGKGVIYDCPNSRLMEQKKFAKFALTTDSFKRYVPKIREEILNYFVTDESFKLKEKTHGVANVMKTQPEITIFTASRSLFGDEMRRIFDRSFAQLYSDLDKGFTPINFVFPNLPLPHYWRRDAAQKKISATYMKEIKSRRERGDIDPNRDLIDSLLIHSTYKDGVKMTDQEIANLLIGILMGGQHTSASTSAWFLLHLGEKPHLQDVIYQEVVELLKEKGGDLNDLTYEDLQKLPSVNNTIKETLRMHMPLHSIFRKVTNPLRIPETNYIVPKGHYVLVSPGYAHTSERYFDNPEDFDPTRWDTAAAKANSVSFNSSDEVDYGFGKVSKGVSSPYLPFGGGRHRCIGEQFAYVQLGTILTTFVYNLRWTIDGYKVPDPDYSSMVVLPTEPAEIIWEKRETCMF

CC(NC(=O)c1cccc2ccccc12)C(=O)NC(Cn1ccnc1)C(=O)c1ccccc1 (stereo not given)
Activity (Candida albicans [1]): Active | MIC50 (Candida albicans [2]): 8 µg/mL | Activity [3]: Non-Toxic | Activity (Candida albicans SC5314 [4]): 42.6% | Activity [5]: Non-Toxic | Activity (Candida albicans [6]): Active | MIC50 (Candida albicans [7]): 4 µg/mL | Activity [8]: 6.4 mmol/L | MIC50 (Candida albicans [9]): 2 µg/mL | Activity [10]: Non-Toxic | MIC50 (Candida albicans [11]): 4 µg/mL | Activity (Candida albicans SC5314 [12]): 12.5% | Activity [13]: 112.3 IU/L | MIC50 (Aspergillus fumigatus): 4 µg/mL | Activity (Candida albicans SC5314 [14]): 5.8% | Activity (Candida albicans [15]): Active | Activity (Candida albicans SC5314 [16]): 7.9% | Activity (Candida albicans SC5314 [17]): 17.5% | MIC50 (Candida albicans [18]): 4 µg/mL | Activity [19]: Non-Toxic | Activity (Candida albicans SC5314 [20]): 34% | Activity (Candida albicans SC5314 [21]): 8.7% | Activity (Candida albicans SC5314 [22]): 21.6% | Activity (Candida albicans [23]): Active | Activity (Candida albicans SC5314 [24]): 2.8% | Activity [25]: Non-Toxic | Activity (Candida albicans SC5314 [26]): 6.2% | Activity (Candida albicans SC5314 [27]): 29.9% | IC50 [28]: 537 nM | Activity (Candida albicans [29]): 11%

O=C(NC(Cn1ccnc1)C(=O)NCc1ccncc1)c1ccc2ccccc2c1 (stereo not given)
Activity (Candida albicans [1]): Active | MIC50 (Candida albicans [2]): 8 µg/mL | Activity [3]: Non-Toxic | Activity (Candida albicans SC5314 [4]): 49.3% | Activity [5]: Non-Toxic | Activity (Candida albicans [6]): Active | MIC50 (Candida albicans [7]): 8 µg/mL | Activity [8]: 7.3 mmol/L | MIC50 (Candida albicans [9]): 4 µg/mL | Activity [10]: Non-Toxic | MIC50 (Candida albicans [11]): > 16 µg/mL | Activity (Candida albicans SC5314 [12]): 10.9% | Activity [13]: 108.6 IU/L | MIC50 (Aspergillus fumigatus): 4 µg/mL | Activity (Candida albicans SC5314 [14]): 4.8% | Activity (Candida albicans [15]): Active | Activity (Candida albicans SC5314 [16]): 9.2% | Activity (Candida albicans SC5314 [17]): 13.6% | MIC50 (Candida albicans [18]): 4 µg/mL | Activity [19]: Non-Toxic | Activity (Candida albicans SC5314 [20]): 37.9% | Activity (Candida albicans SC5314 [21]): 7.2% | Activity (Candida albicans SC5314 [22]): 14.5% | Activity (Candida albicans [23]): Active | Activity (Candida albicans SC5314 [24]): 3.8% | Activity [25]: Non-Toxic | Activity (Candida albicans SC5314 [26]): 6.1% | Activity (Candida albicans SC5314 [27]): 35.6% | IC50 [28]: 1150 nM | Activity (Candida albicans [29]): 16%
